# Screens deposited in PubChem by several laboratories.
# An excerpt weighted towards active compounds, which were near 1.7% of everything screened.
# HNF4A DNA FP: change in binding of human HNF4 alpha to DNA | activity change, % at 10 µM | 360,000 tested, 0.3% active | AID 1224865 | P41235 | HNF4a-FITC DNA binding, fluorescence polarization, 1 h; in the data active = activity change above about 30%, passing the limit was not always enough
# Tb MetRS inh: blocks T. brucei methionyl-tRNA synthetase activity. purified T. brucei MetRS, ATP depletion, Kinase-Glo luminescence. inhibition, % at 11.9 µM. 360,000 tested, 0.4% active;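 active = inhibition above a per-plate cutoff of the control wells' mean inhibition plus 3 SD, cut at about 5.5% in these data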
#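 Dosing: 11.9 µM compound single dose, 0.9% DMSO; Assay system: purified T. brucei MetRS enzyme; Measured by: Kinase-Glo luciferase luminescence reporting remaining unconsumed ATP; Schedule: 15 min plus 2 h at 25 °C.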
# IDE cell inh: cellular human IDE inhibition; 320,000 tested, 0.41% active; inhibition, % at 5.59 µM; AID 434962; P14735; HEK cells, FAbetaB cleavage, fluorescence polarization;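 active = percent inhibition above the average of all tested compounds plus 3 SD, set per screening campaign, cut at about 16% in these data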;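 also: IDE supplied by intact live HEK cells; FP after avidin binding of uncleaved biotin substrate so inhibition keeps polarization high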
# IDE act: boosts human insulin-degrading enzyme activity in HEK cells. activation, % at 5.96 µM. 340,000 tested, 0.073% active. FAbeta-B cleavage, fluorescence polarization; 0% vehicle, 100% cell-free pure enzyme wells. AID 493087;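 active = activation above the mean of all tested compounds plus 3 SD, set per screening campaign, cut at about 17% in these data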
# TPT1 inh: blocks Candida albicans tRNA 2'-phosphotransferase; inhibition, % at 5 µM; AID 1962; 300,000 tested, 0.81% active; recombinant caTPT1, FP RNA substrate dephosphorylation;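 active = inhibition above the mean of all tested compounds plus 3 SD, set per screening campaign, cut at about 24% in these data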
# CSN inh: blocks human CSN-mediated cullin deneddylation | Q92905 | Purified CSN, SCF-Nedd8-OG deneddylation, fluorescence polarization | inhibition, % at 12.5 µM | 360,000 tested, 0.38% active | AID 651999;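 active = pattern-corrected inhibition above about 35%, with an unprinted fluorescence ratio check between 0.5 and 1.5, limit read from the data, passing the limit was not always enough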
# Target sequence (Q92905 whole entry, looked up, one chain of several): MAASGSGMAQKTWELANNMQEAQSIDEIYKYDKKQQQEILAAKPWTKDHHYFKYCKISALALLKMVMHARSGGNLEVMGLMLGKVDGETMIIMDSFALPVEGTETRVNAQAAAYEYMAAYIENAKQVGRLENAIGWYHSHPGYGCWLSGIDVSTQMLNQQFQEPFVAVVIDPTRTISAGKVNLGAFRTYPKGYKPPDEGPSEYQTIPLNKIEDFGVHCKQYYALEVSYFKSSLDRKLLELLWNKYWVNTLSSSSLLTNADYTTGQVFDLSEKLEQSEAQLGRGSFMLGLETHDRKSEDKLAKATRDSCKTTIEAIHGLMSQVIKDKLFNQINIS
#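 assay system = purified human Csn5 enzyme expressed in HEK293T cells | amount = 0.24 nM enzyme | buffer or medium = Tris/NaCl/DTT buffer, pH 7.5 | reagent = 10 nM SCFSkp2-Nedd8OG | compound = one concentration, 12.5 µM, 0.25% DMSO | times = 90 min reaction at room temperature | signal = FP | read-out basis = % inhibition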
# TPT1 inh confirm: TPT1 (C. albicans) inhibition, confirmation; AID 2149; recombinant caTPT1, fluorescence polarization, RNase T1 coupled; 2,400 tested, 74% active; shares compounds with TPT1 inh; inhibition, % at 5 µM;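 active = inhibition above the primary screen limit, the mean inhibition of all tested compounds plus 3 SD, cut at about 25% in these data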
# RNase T1 counter: counter-screen for TPT1 inhibitors: inhibitors of Aspergillus oryzae RNase T1; AID 2153; inhibition, % at 5 µM; 2,400 tested, 83% active; shares compounds with TPT1 inh; RNase T1 cleavage, fluorescence polarization, 1536-well;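 active = inhibition above the solvent-only control well mean plus 3 SD, limit set per screening run, cut at about 23% in these data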;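 also: inhibitors block cleavage so intact labeled substrate keeps polarization high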
# Target sequence (P00651 whole entry, looked up): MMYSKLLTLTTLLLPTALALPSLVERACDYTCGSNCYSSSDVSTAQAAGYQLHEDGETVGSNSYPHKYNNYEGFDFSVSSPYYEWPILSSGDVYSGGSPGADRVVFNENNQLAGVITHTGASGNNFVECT
# IDE inh confirm: cellular human IDE inhibition, confirmation | shares compounds with IDE cell inh | HEK cells, FAbetaB cleavage, fluorescence polarization | 1,200 tested, 51% active | inhibition, % at 5.59 µM;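 active = mean inhibition across triplicate wells above the cutoff set by the earlier primary insulin-degrading enzyme screen, cut at about 16% in these data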
# HEK293 tox: kills HEK cells in IDE inhibitor counter-screen. shares compounds with IDE cell inh. inhibition, % at 5.59 µM. AID 449730. 1,200 tested, 28% active. HEK293 cytotoxicity, ATP luminescence; in the data active = inhibition above about 22%
# CSN deneddyl val: validation of inhibitors of human CSN-mediated cullin deneddylation | inhibition, % at 16.6 µM | 540 tested, 62% active | Csn5 deneddylation of SCF-Nedd8OG, fluorescence polarization, 90 min | shares compounds with CSN inh | AID 720654; in the data active = inhibition above about 50%
# MMP2 cntr CSN: counter-screen for CSN deneddylation inhibitors: human MMP-2 inhibition | AID 720655 | inhibition, % at 16.6 µM | 540 tested, 33% active | recombinant MMP-2, FRET substrate fluorescence, 60 min | shares compounds with CSN inh;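 active = corrected plate-normalized z-score of 5 or more, or -5 or less, or inhibition of 15% or more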
# Thrombin counter: blocks bovine thrombin in a CSN deneddylation counter-screen; shares compounds with CSN inh; bovine thrombin cleavage of Ub4-pepOG, fluorescence polarization; inhibition, % at 16.6 µM; 540 tested, 49% active; AID 720656;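 active = inhibition at or above a set limit, with a fluorescence interference ratio between 0.5 and a set maximum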
# Numbers stand for hits; n = inactive; x = no result given; + = active, no number.
SMILES,HNF4A DNA FP,Tb MetRS inh,IDE cell inh,IDE act,TPT1 inh,CSN inh,TPT1 inh confirm,RNase T1 counter,CSN deneddyl val,MMP2 cntr CSN,Thrombin counter,others
O=C(Cn1c(CO)nc2ccccc21)NCc1ccc2c(c1)OCO2,n,n,n,n,n,n,x,x,x,x,x,
Cc1occc1C(=O)/C(C#N)=C/c1ccc(O)c(Br)c1,n,n,n,n,113,40,169,161,n,n,57,
COc1cc2cc3c(N)c(C(=O)Nc4sc(C)c(C)c4C#N)sc3nc2cc1OC,n,n,n,n,36,74,39,49,82,n,n,
CCC(C)n1c(NC(=O)c2ccccc2)c(C#N)c2nc3ccccc3nc21 (stereo not given),33,n,n,n,117,50,80,85,156,n,54,
N#C/C(=C\c1ccc(N2CCCCC2)o1)C(N)=O,n,n,32,n,+,106,171,164,198,n,n,IDE inh confirm=50;HEK293 tox=n
Cc1c(C#N)c(O)[nH]c(=O)c1N=Nc1ccc(Br)cc1C(=O)O,86,n,n,n,29,56,43,65,n,n,53,
CCOc1cc(/C=C2\SC(=S)N(NC(=O)c3cccnc3)C2=O)ccc1O,49,n,41,x,50,36,39,54,58,n,36,IDE inh confirm=148;HEK293 tox=n
O=C1/C(=C\c2ccc(O)c(O)c2)N=C2CCCCCN12,n,n,n,n,27,38,45,47,69,n,45,
COc1ccc(CNC(=O)c2ccccc2SCC(=O)NCc2ccco2)cc1,n,n,n,n,x,n,x,x,x,x,x,
O=C(O)c1ccc(N/N=C/c2cc3ccccc3nc2Cl)cc1,n,n,n,n,n,n,x,x,x,x,x,
CCCS(=O)(=O)NC(=O)C1(C)CCCN(C(=O)c2cc(OC)ccc2Br)C1 (stereo not given),n,n,x,x,x,n,x,x,x,x,x,
CCCN(CCC)CC(O)Cn1cc(/C=C/C(=O)c2cccs2)c2ccccc21 (stereo not given),n,n,n,n,61,42,64,72,71,n,35,
COC(=O)CN1C(=S)N(c2ccc(OC)cc2)C(=O)/C1=C/c1ccc(N2CCOCC2)cc1,61,n,n,n,151,36,116,123,175,n,n,
CC(C)OC(=O)CN1C(=O)S/C(=C/c2ccc(N3CCCCC3)o2)C1=O,n,n,n,n,180,51,+,179,73,-114,n,
Cc1nc(-c2ccc(NC(=O)c3ccco3)cc2)cs1,n,n,n,n,n,n,x,x,x,x,x,
CCCN1CCc2c(sc(NC(=O)c3ccc(S(=O)(=O)N(C)c4ccccc4)cc3)c2C(=O)NC)C1,67,n,n,n,104,42,110,118,179,n,n,
CC(C)c1cc(C(=O)NCc2ccc(F)cc2)c(N)s1,n,n,x,x,x,n,x,x,x,x,x,
CC(OC(=O)CC1CC2CCC1C2)C(=O)Nc1ccc(N2CCOCC2)cc1 (stereo not given),n,n,n,n,n,n,x,x,x,x,x,
CN(C)c1nc(C#N)nc(N2CCOCC2)n1,n,n,n,n,n,n,x,x,x,x,x,
O=C(O)CC(C(=O)O)N1C(=O)/C(=C/c2ccc(-c3nc4ccccc4s3)o2)SC1=S (stereo not given),n,n,n,n,91,47,109,114,82,n,83,
Cc1cc2oc3ccc(NCCCn4ccnc4)cc3c(=O)c2cc1C,73,n,n,n,55,48,64,73,137,61,30,
O=[N+]([O-])c1ccc(O)c(N=Cc2sc3ccccc3c2O)c1,n,n,n,n,42,44,38,53,102,n,51,
CC1(C(=O)NS(=O)(=O)c2ccc(Br)cc2)CCN1C(=O)CCC1CCCC1 (stereo not given),n,n,x,x,x,n,x,x,x,x,x,
Cc1cc(Cl)ccc1OCCCC(=O)NN,n,n,n,n,n,n,x,x,x,x,x,
COc1ccc(NC(=O)C2CCCN2C(=O)OC(C)(C)C)cc1 (stereo not given),n,n,n,n,n,n,x,x,x,x,x,
SMILES,HNF4A DNA FP,Tb MetRS inh,IDE cell inh,IDE act,TPT1 inh,CSN inh,TPT1 inh confirm,RNase T1 counter,CSN deneddyl val,MMP2 cntr CSN,Thrombin counter,others
CC(NC(=O)COc1ccc(Br)cc1)C1CCCO1 (stereo not given),n,n,n,n,n,n,x,x,x,x,x,
CC(=O)N1CCN(S(=O)(=O)c2cccc(C(=O)NNC(=O)c3ccc(Br)cc3)c2)CC1,n,n,x,n,x,n,x,x,x,x,x,
COc1ccc(Cl)cc1C(=O)Nc1cccc(-c2ccc3nncn3n2)c1,55,n,17,n,38,137,55,28,n,18,22,IDE inh confirm=n;HEK293 tox=22
Cc1ccc2nc(/C(C#N)=C/c3ccc(O)c(O)c3)[nH]c2c1,n,n,84,n,56,59,77,84,50,n,62,IDE inh confirm=111;HEK293 tox=n
CCOC(=O)CN1C(=O)S/C(=C/C=C/c2ccc(N(C)C)cc2)C1=O,46,n,n,n,87,40,87,88,62,-44,66,
CC(=O)Oc1ccc(C(=O)Nc2ccc(S(=O)(=O)N3CCOCC3)cc2)cc1,n,n,n,n,n,n,x,x,x,x,x,
CCOC(=O)c1c(NC(=O)CN(C)C2CCN(C)CC2)sc(C(=O)Nc2ccccc2)c1C,n,n,n,n,n,n,x,x,x,x,x,
Cc1ccc(C2(c3ccccc3)NC(=O)N(CC(=O)NCc3ccccc3)C2=O)cc1C (stereo not given),n,n,n,n,x,n,x,x,x,x,x,
